Test results: ChEMBL document CHEMBL3763086, “Salicylanilide N-monosubstituted carbamates: Synthesis and in vitro antimicrobial activity” (2016)
In brackets after ≈: the same amount, converted by molar mass.

Key:
Type in all cases: functional
[1] = system: Staphylococcus aureus; assay: Antibacterial activity against methicillin-resistant Staphylococcus aureus H 5996/08 after 24 hrs by microbroth dilution method; conditions: H 5996/08, 24 h
Method in brief: (§1)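 Microdilution broth method modified after M07-A07 in Mueller-Hinton broth adjusted to pH 7.4 (±0.2). Inoculum prepared in sterile water to 0.5 McFarland (1.5 × 10^8 CFU/mL). MIC taken as growth reduction versus control (IC95 per table header), read visually and spectrophotometrically at 540 nm after 24 and 48 h incubation in the dark.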

[2] = system: Candida tropicalis; assay: Antifungal activity against Candida tropicalis 156 after 24 hrs by microbroth dilution method; conditions: Candida tropicalis, 156, 24 h
[3] = system: Candida albicans; assay: Antifungal activity against Candida albicans ATCC 44859 after 48 hrs by microbroth dilution method; conditions: ATCC 44859, 48 h
[4] = system: Trichosporon asahii; assay: Antifungal activity against Trichosporon asahii 1188 after 24 hrs by microbroth dilution method; conditions: Trichosporon asahii, 1188, 24 h
[5] = system: Staphylococcus epidermidis; assay: Antibacterial activity against Staphylococcus epidermidis H 6966/08 after 48 hrs by microbroth dilution method; conditions: H 6966/08, 48 h
Method in brief: (§2)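 Microbroth dilution modified per M07-A07 in Mueller-Hinton broth, pH 7.4 (±0.2). Inoculum in sterile water adjusted to 0.5 McFarland. MIC taken as growth reduction of at least 90% (IC90) versus control, read visually and at 540 nm after 24 and 48 h incubation in the dark.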

[6] = system: Lichtheimia corymbifera; assay: Antifungal activity against Absidia corymbifera 272 after 48 hrs by microbroth dilution method; conditions: Lichtheimia corymbifera, 272, 48 h
[7] = system: Escherichia coli; assay: Antibacterial activity against Escherichia coli CCM 4517 after 48 hrs by microbroth dilution method; conditions: CCM 4517, 48 h; method in brief: as §2
[8] = system: Lichtheimia corymbifera; assay: Antifungal activity against Absidia corymbifera 272 after 24 hrs by microbroth dilution method; conditions: Lichtheimia corymbifera, 272, 24 h
[9] = system: Staphylococcus aureus; assay: Antibacterial activity against methicillin-resistant Staphylococcus aureus H 5996/08 after 48 hrs by microbroth dilution method; conditions: H 5996/08, 48 h; method in brief: as §1
[10] = system: Pichia kudriavzevii; assay: Antifungal activity against Candida krusei E28 after 48 hrs by microbroth dilution method; conditions: E28, 48 h
[11] = system: Candida albicans; assay: Antifungal activity against Candida albicans ATCC 44859 after 24 hrs by microbroth dilution method; conditions: ATCC 44859, 24 h
[12] = system: Candida tropicalis; assay: Antifungal activity against Candida tropicalis 156 after 48 hrs by microbroth dilution method; conditions: Candida tropicalis, 156, 48 h
[13] = system: Trichosporon asahii; assay: Antifungal activity against Trichosporon asahii 1188 after 48 hrs by microbroth dilution method; conditions: Trichosporon asahii, 1188, 48 h
[14] = system: Staphylococcus epidermidis; assay: Antibacterial activity against Staphylococcus epidermidis H 6966/08 after 24 hrs by microbroth dilution method; conditions: H 6966/08, 24 h; method in brief: as §2
[15] = system: Enterococcus sp.; assay: Antibacterial activity against Enterococcus sp. J 14365/08 after 24 hrs by microbroth dilution method; conditions: J 14365/08, 24 h; method in brief: as §2
[16] = system: Pichia kudriavzevii; assay: Antifungal activity against Candida krusei E28 after 24 hrs by microbroth dilution method; conditions: E28, 24 h
[17] = system: Klebsiella pneumoniae; assay: Antibacterial activity against ESBL-positive Klebsiella pneumoniae J 14368/08 after 48 hrs by microbroth dilution method; conditions: J 14368/08, 48 h; method in brief: as §2
[18] = system: Trichophyton mentagrophytes; assay: Antifungal activity against Trichophyton mentagrophytes 445 after 120 hrs by microbroth dilution method; conditions: Trichophyton mentagrophytes, 445, 120 h
[19] = system: Enterococcus sp.; assay: Antibacterial activity against Enterococcus sp. J 14365/08 after 48 hrs by microbroth dilution method; conditions: J 14365/08, 48 h; method in brief: as §2
[20] = system: Klebsiella pneumoniae; assay: Antibacterial activity against Klebsiella pneumoniae D 11750/08 after 48 hrs by microbroth dilution method; conditions: D 11750/08, 48 h; method in brief: as §2
[21] = system: Nakaseomyces glabratus; assay: Antifungal activity against Candida glabrata 20/I after 24 hrs by microbroth dilution method
[22] = system: Trichophyton mentagrophytes; assay: Antifungal activity against Trichophyton mentagrophytes 445 after 72 hrs by microbroth dilution method; conditions: Trichophyton mentagrophytes, 445, 72 h
[23] = system: Staphylococcus aureus; assay: Antibacterial activity against Staphylococcus aureus CCM 4516/08 after 48 hrs by microbroth dilution method; conditions: CCM 4516/08, 48 h; method in brief: as §1
[24] = system: Klebsiella pneumoniae; assay: Antibacterial activity against Klebsiella pneumoniae D 11750/08 after 24 hrs by microbroth dilution method; conditions: D 11750/08, 24 h; method in brief: as §2
[25] = system: Klebsiella pneumoniae; assay: Antibacterial activity against ESBL-positive Klebsiella pneumoniae J 14368/08 after 24 hrs by microbroth dilution method; conditions: J 14368/08, 24 h; method in brief: as §2
[26] = system: Nakaseomyces glabratus; assay: Antifungal activity against Candida glabrata 20/I after 48 hrs by microbroth dilution method
[27] = system: Staphylococcus aureus; assay: Antibacterial activity against Staphylococcus aureus CCM 4516/08 after 24 hrs by microbroth dilution method; conditions: CCM 4516/08, 24 h; method in brief: as §2
[28] = system: Escherichia coli; assay: Antibacterial activity against Escherichia coli CCM 4517 after 24 hrs by microbroth dilution method; conditions: CCM 4517, 24 h; method in brief: as §2

O=C(NCc1ccccc1)Oc1ccccc1C(=O)Nc1ccccc1
MIC [1]: 500 µM (≈ 173 µg/mL)
MIC [2]: 125 µM (≈ 43.3 µg/mL)
MIC [3]: 125 µM (≈ 43.3 µg/mL)
MIC [4]: 125 µM (≈ 43.3 µg/mL)
MIC [5]: 500 µM (≈ 173 µg/mL)
MIC [6]: > 500 µM
MIC [7]: > 500 µM
MIC [8]: > 500 µM
MIC [9]: 500 µM (≈ 173 µg/mL)
MIC [10]: 125 µM (≈ 43.3 µg/mL)
MIC [11]: 125 µM (≈ 43.3 µg/mL)
MIC [12]: 125 µM (≈ 43.3 µg/mL)
MIC [13]: 125 µM (≈ 43.3 µg/mL)
MIC [14]: 500 µM (≈ 173 µg/mL)
MIC [15]: > 500 µM
MIC [16]: 125 µM (≈ 43.3 µg/mL)
MIC [17]: > 500 µM
MIC [18]: 15.6 µM (≈ 5.41 µg/mL)
MIC [19]: > 500 µM
MIC [20]: > 500 µM
MIC [21]: 250 µM (≈ 86.6 µg/mL)
MIC [22]: 15.6 µM (≈ 5.41 µg/mL)
MIC [23]: 250 µM (≈ 86.6 µg/mL)
MIC [24]: > 500 µM
MIC [25]: > 500 µM
MIC [26]: 250 µM (≈ 86.6 µg/mL)
MIC [27]: 250 µM (≈ 86.6 µg/mL)
MIC [28]: > 500 µM

O=C(NCCc1ccccc1)Oc1ccccc1C(=O)Nc1ccccc1
MIC [1]: 125 µM (≈ 45.1 µg/mL)
MIC [2]: > 500 µM
MIC [3]: > 500 µM
MIC [4]: > 500 µM
MIC [5]: 125 µM (≈ 45.1 µg/mL)
MIC [6]: > 500 µM
MIC [7]: > 500 µM
MIC [8]: > 500 µM
MIC [9]: 125 µM (≈ 45.1 µg/mL)
MIC [10]: 125 µM (≈ 45.1 µg/mL)
MIC [11]: > 500 µM
MIC [12]: > 500 µM
MIC [13]: > 500 µM
MIC [14]: 125 µM (≈ 45.1 µg/mL)
MIC [15]: > 500 µM
MIC [16]: 125 µM (≈ 45.1 µg/mL)
MIC [17]: > 500 µM
MIC [18]: 62.5 µM (≈ 22.5 µg/mL)
MIC [19]: > 500 µM
MIC [20]: > 500 µM
MIC [21]: 250 µM (≈ 90.1 µg/mL)
MIC [22]: 62.5 µM (≈ 22.5 µg/mL)
MIC [23]: 125 µM (≈ 45.1 µg/mL)
MIC [24]: > 500 µM
MIC [25]: > 500 µM
MIC [26]: 250 µM (≈ 90.1 µg/mL)
MIC [27]: 125 µM (≈ 45.1 µg/mL)
MIC [28]: > 500 µM

O=C(NCCc1ccccc1)Oc1ccc(Cl)cc1C(=O)Nc1ccc(F)cc1
MIC [1]: 15.6 µM (≈ 6.45 µg/mL)
MIC [2]: > 500 µM
MIC [3]: > 500 µM
MIC [4]: 125 µM (≈ 51.6 µg/mL)
MIC [5]: 15.6 µM (≈ 6.45 µg/mL)
MIC [6]: > 500 µM
MIC [7]: > 500 µM
MIC [8]: > 500 µM
MIC [9]: 62.5 µM (≈ 25.8 µg/mL)
MIC [10]: > 500 µM
MIC [11]: 250 µM (≈ 103 µg/mL)
MIC [12]: > 500 µM
MIC [13]: > 500 µM
MIC [14]: 15.6 µM (≈ 6.45 µg/mL)
MIC [15]: > 500 µM
MIC [16]: 125 µM (≈ 51.6 µg/mL)
MIC [17]: > 500 µM
MIC [18]: > 500 µM
MIC [19]: > 500 µM
MIC [20]: > 500 µM
MIC [21]: 125 µM (≈ 51.6 µg/mL)
MIC [22]: > 500 µM
MIC [23]: 15.6 µM (≈ 6.45 µg/mL)
MIC [24]: > 500 µM
MIC [25]: > 500 µM
MIC [26]: > 500 µM
MIC [27]: 7.81 µM (≈ 3.22 µg/mL)
MIC [28]: > 500 µM

C[C@@H]1[C@H](O)[C@@H](C)/C=C/C=C/C=C/C=C/C=C/C=C/C=C/[C@H](O[C@@H]2O[C@H](C)[C@@H](O)[C@H](N)[C@@H]2O)C[C@@H]2O[C@](O)(C[C@@H](O)C[C@@H](O)[C@H](O)CC[C@@H](O)C[C@@H](O)CC(=O)O[C@H]1C)C[C@H](O)[C@H]2C(=O)O [AMPHOTERICIN B]
MIC [2]: 1.95 µM (≈ 1.8 µg/mL)
MIC [3]: 0.49 µM (≈ 0.453 µg/mL)
MIC [4]: 0.49 µM (≈ 0.453 µg/mL)
MIC [6]: 7.81 µM (≈ 7.22 µg/mL)
MIC [8]: 7.81 µM (≈ 7.22 µg/mL)
MIC [10]: 1.95 µM (≈ 1.8 µg/mL)
MIC [11]: 0.12 µM (≈ 0.111 µg/mL)
MIC [12]: 1.95 µM (≈ 1.8 µg/mL)
MIC [13]: 0.98 µM (≈ 0.906 µg/mL)
MIC [16]: 1.95 µM (≈ 1.8 µg/mL)
MIC [18]: 1.95 µM (≈ 1.8 µg/mL)
MIC [21]: 0.98 µM (≈ 0.906 µg/mL)
MIC [22]: 1.95 µM (≈ 1.8 µg/mL)
MIC [26]: 1.95 µM (≈ 1.8 µg/mL)

OC(Cn1cncn1)(Cn1cncn1)c1ccc(F)cc1F [FLUCONAZOLE]
MIC [2]: > 500 µM
MIC [3]: 0.24 µM (≈ 0.0735 µg/mL)
MIC [4]: 250 µM (≈ 76.6 µg/mL)
MIC [6]: > 500 µM
MIC [8]: > 500 µM
MIC [10]: 250 µM (≈ 76.6 µg/mL)
MIC [11]: 0.24 µM (≈ 0.0735 µg/mL)
MIC [12]: > 500 µM
MIC [13]: 500 µM (≈ 153 µg/mL)
MIC [16]: 125 µM (≈ 38.3 µg/mL)
MIC [18]: 125 µM (≈ 38.3 µg/mL)
MIC [21]: 31.2 µM (≈ 9.57 µg/mL)
MIC [22]: 7.81 µM (≈ 2.39 µg/mL)
MIC [26]: 500 µM (≈ 153 µg/mL)

CC1(C)S[C@@H]2[C@H](NC(=O)Cc3ccccc3)C(=O)N2[C@H]1C(=O)O [PENICILLIN G]
MIC [1]: 62.5 µM (≈ 20.9 µg/mL)
MIC [5]: 250 µM (≈ 83.6 µg/mL)
MIC [7]: 125 µM (≈ 41.8 µg/mL)
MIC [9]: 125 µM (≈ 41.8 µg/mL)
MIC [14]: 250 µM (≈ 83.6 µg/mL)
MIC [15]: 7.81 µM (≈ 2.61 µg/mL)
MIC [17]: > 500 µM
MIC [19]: 15.6 µM (≈ 5.22 µg/mL)
MIC [20]: 500 µM (≈ 167 µg/mL)
MIC [23]: 0.98 µM (≈ 0.328 µg/mL)
MIC [24]: 500 µM (≈ 167 µg/mL)
MIC [25]: > 500 µM
MIC [27]: 0.98 µM (≈ 0.328 µg/mL)
MIC [28]: 125 µM (≈ 41.8 µg/mL)
